Experiment [1] has as its target Kappa-type opioid receptor (Cavia porcellus) (UniProt P41144). Put plainly: Ratio of IC50 of ethylketazocine (agonist) after 10 min of incubation along with compound (antagonist) and IC50 of agonist in absence of compound for Opioid receptor kappa 1 at 1 uM in GPI assay (Exp 1). The experiment is classed as functional. Summed up:
(§1)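 Reversible antagonism was measured in electrically stimulated isolated tissue (MVD or GPI) with the antagonist present. Agonists were morphine (μ), ethylketazocine (κ) and DADLE (δ). The value is the agonist IC50 with antagonist divided by the IC50 without it, i.e. the fold rightward shift of the agonist dose-response curve. Mean ± SEM, n = 3 unless otherwise noted.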

For experiment [2] the target is unchanged. Put plainly: Ratio of IC50 of ethylketazocine (agonist) after 10 min of incubation along with compound (antagonist) and IC50 of agonist in absence of compound for Opioid receptor kappa 1 at 1 uM in GPI assay (Exp 2). The experiment is classed as functional. The essentials: as §1
Experiment [3] deals with T1, Opioid receptor (Mus musculus) (UniProt P42866+P32300+P33534). Put plainly: Reversible opioid agonist activity in the electrically stimulated mouse vas deferens(MVD) at 10 uM of concentration. The experiment is classed as functional.
T1 sequence (P32300 whole entry, looked up): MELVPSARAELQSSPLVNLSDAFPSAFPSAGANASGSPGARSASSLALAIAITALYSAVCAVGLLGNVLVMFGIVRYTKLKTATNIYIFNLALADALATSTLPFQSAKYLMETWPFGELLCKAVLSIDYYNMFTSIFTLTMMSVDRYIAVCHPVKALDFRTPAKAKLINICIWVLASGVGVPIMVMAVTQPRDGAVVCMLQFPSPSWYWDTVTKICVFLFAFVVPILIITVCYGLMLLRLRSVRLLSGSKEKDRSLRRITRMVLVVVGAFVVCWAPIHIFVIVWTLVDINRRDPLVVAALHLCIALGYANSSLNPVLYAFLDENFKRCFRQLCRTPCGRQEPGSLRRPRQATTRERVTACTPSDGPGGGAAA
T1 sequence (P33534 whole entry, looked up): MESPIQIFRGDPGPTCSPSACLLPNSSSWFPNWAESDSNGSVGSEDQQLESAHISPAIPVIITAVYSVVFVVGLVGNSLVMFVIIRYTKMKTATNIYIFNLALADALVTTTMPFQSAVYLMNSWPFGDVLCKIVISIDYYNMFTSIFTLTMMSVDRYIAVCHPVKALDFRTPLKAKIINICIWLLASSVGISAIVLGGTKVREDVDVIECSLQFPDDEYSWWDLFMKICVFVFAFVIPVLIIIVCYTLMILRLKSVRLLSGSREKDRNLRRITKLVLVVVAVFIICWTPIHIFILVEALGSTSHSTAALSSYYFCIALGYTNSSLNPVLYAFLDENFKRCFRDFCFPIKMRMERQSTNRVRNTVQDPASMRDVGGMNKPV
T1 sequence (P42866 whole entry, looked up): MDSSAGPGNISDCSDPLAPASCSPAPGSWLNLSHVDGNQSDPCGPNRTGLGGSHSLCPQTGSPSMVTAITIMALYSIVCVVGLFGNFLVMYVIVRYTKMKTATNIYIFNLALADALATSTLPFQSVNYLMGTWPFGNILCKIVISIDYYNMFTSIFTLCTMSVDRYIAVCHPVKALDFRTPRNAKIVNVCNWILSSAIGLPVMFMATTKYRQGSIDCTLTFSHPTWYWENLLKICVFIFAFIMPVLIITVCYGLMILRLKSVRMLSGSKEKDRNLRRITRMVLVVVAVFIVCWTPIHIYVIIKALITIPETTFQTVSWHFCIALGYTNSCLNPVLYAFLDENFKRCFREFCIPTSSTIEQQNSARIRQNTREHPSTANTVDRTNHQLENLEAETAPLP
The target in experiment [4] is Mu-type opioid receptor (Cavia porcellus) (UniProt P97266). The conditions noted are these: 1 uM.
Chain of Mu-type opioid receptor (Cavia porcellus) (P97266 whole entry): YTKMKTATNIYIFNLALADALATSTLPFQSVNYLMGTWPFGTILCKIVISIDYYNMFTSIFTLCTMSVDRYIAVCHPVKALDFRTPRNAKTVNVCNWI
Experiment [5] addresses T2, Opioid receptors; mu/kappa/delta (Homo sapiens) (UniProt P41145+P41143+P35372). The following applies: Cavia porcellus; Ileum; 1 uM.
The target in experiment [6] is Mu-type opioid receptor (Mus musculus) (UniProt P42866). As to the kind of experiment: Ratio of IC50 of […] (agonist) after 10 min of incubation along with compound (antagonist) and IC50 of agonist in absence of compound for Opioid receptor mu 1 at 1 uM in MVD assay. The class given is functional. The essentials:
as §1

The target in experiment [7] is Mu-type opioid receptor (Cavia porcellus) (UniProt P97266). The following applies: 1 uM. This is another data set of the same source.
For experiment [8], the species on record is Mus musculus. Put plainly: Ratio of IC50 of DADLE (agonist) expossed to the compound for 10 min and then washed 30 times to Ratio of IC50 of morphine (agonist) prior to exposure to compound. The class given is functional. The essentials:
(§2)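 Irreversible antagonism was measured in isolated tissue. The tissue was exposed to the compound for 10 min (30 min in some cases), then washed 30 times with fresh buffer to remove non-covalently bound ligand. Agonist IC50 was then redetermined. The ratio is this post-wash IC50 over the agonist IC50 in the same tissue before exposure. Mean ± SEM, n = 3 unless otherwise noted.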

Experiment [9] concerns the target T2, Opioid receptors; mu/kappa/delta (Homo sapiens). As to the kind of experiment: (§3) Reversible opioid agonist activity in the electrically stimulated guinea pig ileum(GPI) at 1 uM concentration (Exp 2). The class given is functional, tissue-based. The conditions noted are these: Cavia porcellus, target entry is the homologue from another species.
The species named for experiment [10] is Mus musculus. Put plainly: Ratio of IC50 of morphine (agonist) expossed to the compound for 10 min and then washed 30 times to Ratio of IC50 of morphine (agonist) prior to exposure to compound. The experiment is classed as functional. The essentials:
as §2

The target in experiment [11] is T1, Opioid receptor (Mus musculus). As to the kind of experiment: (§4) Reversible opioid agonist activity in the electrically stimulated mouse vas deferens(MVD) at 1 uM concentration. The experiment is classed as functional.
For experiment [12], the target named is Delta-type opioid receptor (Mus musculus) (UniProt P32300). Put plainly: Ratio of IC50 of DADLE (agonist) after 10 min of incubation along with compound (antagonist) and IC50 of agonist in the absence of compound for Opioid receptor delta 1 at 1 uM in MVD assay. The class given is functional. Summed up:
as §1

Experiment [13] shares this target. Put plainly: Ratio of IC50 of DADLE (agonist) after 10 min of incubation along with compound (antagonist) and IC50 of agonist in the absence of compound for Opioid receptor delta 1 at 10 uM in MVD assay. The experiment is classed as functional. Summed up: as §1
For experiment [14], the target named is Mu-type opioid receptor (Mus musculus) (UniProt P42866). The conditions noted are these: 10 uM.
Chain of Mu-type opioid receptor (Mus musculus) (P42866 whole entry): as the sequence (P42866 whole entry, looked up) above
Experiment [15] deals with Delta-type opioid receptor (Mus musculus) (UniProt P32300). The following applies: 10 uM.
Chain of Delta-type opioid receptor (Mus musculus) (P32300 whole entry): as the sequence (P32300 whole entry, looked up) above
Experiment [16] addresses Kappa-type opioid receptor (Cavia porcellus) (UniProt P41144). The conditions noted are these: 1 uM.
The species entered for experiment [17] is Cavia porcellus. Put plainly: Reversible opioid agonist activity in the electrically stimulated guinea pig ileum(GPI) at 1 uM concentration (Exp 1). The experiment is classed as functional.
Experiment [18] is filed under the species Mus musculus. The description is as §4. The class given is functional.
Experiment [19] has as its target Delta-type opioid receptor (Mus musculus) (UniProt P32300). Put plainly: Ratio of IC50 of DADLE (agonist) after 10 min of incubation along with compound (antagonist) and IC50 of agonist in the absence of compound for delta opioid receptor at 1 uM in MVD assay. The class given is functional. Summed up: as §1
Experiment [20] concerns the target Delta-type opioid receptor (Homo sapiens) (UniProt P41143). The following applies: Cavia porcellus; 1 uM.
The target is the same in experiment [21]. The conditions noted are these: Cavia porcellus; 1 uM. This is another data set of the same source.
Experiment [22] is filed under the species Cavia porcellus. The experiment is described as §3.
In experiment [23] the target is Delta-type opioid receptor (Homo sapiens) (UniProt P41143). The conditions noted are these: Cavia porcellus; 1 uM. The source holds these as a separate data set.
Chain of Delta-type opioid receptor (Homo sapiens) (P41143 whole entry): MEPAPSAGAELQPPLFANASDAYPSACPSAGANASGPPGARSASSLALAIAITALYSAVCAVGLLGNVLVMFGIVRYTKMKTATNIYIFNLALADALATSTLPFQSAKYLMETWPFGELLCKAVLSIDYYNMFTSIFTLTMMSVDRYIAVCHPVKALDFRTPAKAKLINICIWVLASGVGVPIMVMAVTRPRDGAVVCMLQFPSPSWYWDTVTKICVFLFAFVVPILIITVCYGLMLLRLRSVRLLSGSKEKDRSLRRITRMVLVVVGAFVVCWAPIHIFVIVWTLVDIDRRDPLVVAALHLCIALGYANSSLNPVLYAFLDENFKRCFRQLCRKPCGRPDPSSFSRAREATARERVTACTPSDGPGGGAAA
The target in experiment [24] is Kappa-type opioid receptor (Cavia porcellus) (UniProt P41144). As to the kind of experiment: Ratio of IC50 of ethylketazocine (agonist) after 10 min of incubation along with compound (antagonist) and IC50 of agonist in absence of compound for kappa opioid receptor at 1 uM in GPI assay (Exp 1). The experiment is classed as functional. Summed up:
as §1

Experiment [25] concerns the target Mu-type opioid receptor (Homo sapiens) (UniProt P35372). Put plainly: Ratio of IC50 of […] (agonist) after 10 min of incubation along with compound (antagonist) and IC50 of agonist in absence of compound for mu opioid receptor at 1 uM in MVD assay. The class given is functional. The conditions noted are these: Mus musculus. Summed up: as §1
For experiment [26], the species on record is Cavia porcellus. The experiment is described as §3. The class given is functional.
Experiment [27] is filed under the species Cavia porcellus. Put plainly: Reversible opioid antagonist activity in the electrically stimulated guinea pig ileum(GPI). Antagonist activity was evaluated with morphine at 0.02 uM concentration (Exp 2). The class given is functional.
The target in experiment [28] is Mu-type opioid receptor (Cavia porcellus) (UniProt P97266). Put plainly: Ratio of IC50 of […] (agonist) after 10 min of incubation along with compound (antagonist) and IC50 of agonist in absence of compound for mu opioid receptor at 1 uM in GPI assay (Exp 2). The experiment is classed as functional. Summed up: as §1
For experiment [29] the target is unchanged. As to the kind of experiment: Ratio of IC50 of […] (agonist) after 10 min of incubation along with compound (antagonist) and IC50 of agonist in absence of compound for mu opioid receptor at 1 uM in GPI assay. The class given is functional. The essentials: as §1
Experiment [30] concerns the target Kappa-type opioid receptor (Cavia porcellus) (UniProt P41144). As to the kind of experiment: Ratio of IC50 of ethylketazocine (agonist) after 10 min of incubation along with compound (antagonist) and IC50 of agonist in absence of compound for kappa opioid receptor at 1 uM in GPI assay. The experiment is classed as functional. Summed up: as §1

The results in this text go back to ChEMBL document CHEMBL1123840, “Synthesis and evaluation of melphalan-containing N,N-dialkylenkephalin analogues as irreversible antagonists of the delta opioid receptor” (J Med Chem, 1987).

What is called inhibition is how much of the control response was suppressed. What is called pIC50 is −log10 of the IC50, conventionally taken in molar units. A higher pIC50 goes with a small IC50. What is called Inhibition is the drop in the measured response relative to a control, in per cent. Lower therefore signals a response near the control.

pIC50: −log10 of the molar value. Several values for one entry are separate records, joined by “and”; a condition that tells them apart may be missing. Identical values can stand only once. Square brackets hold non-standard residues; d marks the D form. Peptide text beside a SMILES is read from it. * marks the point of attachment. ξ: configuration not given here. Tyr(Nα,Nα-Bn2) = O=C([C@H](Cc1ccc(O)cc1)N(Cc1ccccc1)Cc1ccccc1)*; Phe(4-N(CH2CH2Cl)2) = N[C@@H](Cc1ccc(N(CCCl)CCCl)cc1)C(=O)O; ξPhe(4-N(CH2CH2Cl)2) = NC(Cc1ccc(N(CCCl)CCCl)cc1)C(=O)O; X1 = O=C(C(Cc1ccc(O)cc1)N(Cc1ccccc1)Cc1ccccc1)*; ξL = CC(C)CC(N)C(=O)O; Aib = CC(C)(N)C(=O)O

Chain of Mu-type opioid receptor (Homo sapiens) (P35372 whole entry): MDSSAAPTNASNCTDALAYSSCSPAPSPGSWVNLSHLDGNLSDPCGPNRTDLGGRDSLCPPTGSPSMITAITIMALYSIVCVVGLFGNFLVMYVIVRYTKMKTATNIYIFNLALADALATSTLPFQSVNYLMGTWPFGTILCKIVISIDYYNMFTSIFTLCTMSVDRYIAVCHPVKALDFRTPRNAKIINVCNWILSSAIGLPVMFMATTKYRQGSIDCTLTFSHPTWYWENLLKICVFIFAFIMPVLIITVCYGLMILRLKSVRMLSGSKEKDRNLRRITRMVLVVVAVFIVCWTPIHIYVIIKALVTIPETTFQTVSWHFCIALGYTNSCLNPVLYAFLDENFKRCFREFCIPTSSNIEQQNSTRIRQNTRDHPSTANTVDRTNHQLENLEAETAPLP
Chain of Kappa-type opioid receptor (Cavia porcellus) (P41144 whole entry): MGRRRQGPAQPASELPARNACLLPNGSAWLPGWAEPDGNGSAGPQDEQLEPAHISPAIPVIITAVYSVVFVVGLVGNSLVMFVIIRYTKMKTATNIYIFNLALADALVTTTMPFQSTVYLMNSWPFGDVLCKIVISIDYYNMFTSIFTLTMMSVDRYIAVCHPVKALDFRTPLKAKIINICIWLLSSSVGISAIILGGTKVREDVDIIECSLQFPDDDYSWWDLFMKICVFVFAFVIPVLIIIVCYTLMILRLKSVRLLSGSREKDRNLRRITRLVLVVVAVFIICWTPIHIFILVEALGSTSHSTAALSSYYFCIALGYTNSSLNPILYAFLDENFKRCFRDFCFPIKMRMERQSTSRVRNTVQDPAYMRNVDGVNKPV
T2 sequence (P35372 whole entry, looked up): as the sequence (P35372 whole entry) above
T2 sequence (P41143 whole entry, looked up): as the sequence (P41143 whole entry) above
T2 sequence (P41145 whole entry, looked up): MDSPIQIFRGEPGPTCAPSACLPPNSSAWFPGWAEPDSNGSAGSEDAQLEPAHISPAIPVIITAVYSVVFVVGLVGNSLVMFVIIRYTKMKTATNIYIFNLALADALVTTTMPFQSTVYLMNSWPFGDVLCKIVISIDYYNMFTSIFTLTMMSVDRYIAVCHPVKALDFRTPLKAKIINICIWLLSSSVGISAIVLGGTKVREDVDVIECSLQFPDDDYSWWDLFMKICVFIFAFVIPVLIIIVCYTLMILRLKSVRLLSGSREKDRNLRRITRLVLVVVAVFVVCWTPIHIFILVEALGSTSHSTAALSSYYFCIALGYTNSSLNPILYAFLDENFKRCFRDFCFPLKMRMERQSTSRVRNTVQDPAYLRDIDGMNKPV

For `CC(C)CC(NC(=O)C(Cc1ccc(N(CCCl)CCCl)cc1)NC(=O)CNC(=O)CNC(=O)C(Cc1ccc(O)cc1)N(Cc1ccccc1)Cc1ccccc1)C(=O)O` (stereo unspecified) (X1-GG[ξPhe(4-N(CH2CH2Cl)2)][ξL]-OH), the IC50 ratio amounted to 0.4 in [1]; 0.4 in [2]; 0.5 in experiment [4]; 1 in experiment [6]; 0.7 in experiment [7]; 2.4 in the experiment listed under Mus musculus [8]. The IC50 ratio in the experiment filed under Mus musculus [10] was found to be 1.2; in experiment [12] it was 3; in [13], 7.7; in experiment [14], 1.7. Further, the inhibition in [3] amounted to 18.3%; in experiment [5], 4.8%; in [9] it was 10%; in experiment [11] it was 16.2%.
For the molecule `CC(C)C[C@H](NC(=O)[C@H](Cc1ccccc1)NC(=O)CNC(=O)CNC(=O)[C@H](Cc1ccc(O)cc1)N(Cc1ccccc1)Cc1ccccc1)C(=O)O` ({Tyr(Nα,Nα-Bn2)}-GGFL-OH), the IC50 ratio in [15] is 96.9; in experiment [16] it was 1; in experiment [19], 6.6; in experiment [20], 0.8; in experiment [21] it was 1.2; in experiment [23], 2.5. Besides, the IC50 ratio in the experiment listed under Mus musculus [10] worked out at 1; in [24], 1; in experiment [25], 0.6. In addition, the inhibition at 1 µM in the experiment listed under Cavia porcellus [17] amounted to 1.9%; in the experiment listed under Mus musculus [18], 11.4%; in the experiment filed under Cavia porcellus [22], 2.9%.
Regarding `CC(C)C[C@H](NC(=O)[C@H](Cc1ccccc1)NC(=O)C(C)(C)NC(=O)C(C)(C)NC(=O)[C@H](Cc1ccc(O)cc1)N(Cc1ccccc1)Cc1ccccc1)C(=O)O` ({Tyr(Nα,Nα-Bn2)}-[Aib][Aib]FL-OH), in the experiment listed under Cavia porcellus [26], the pIC50 was 6.52. Also, the inhibition at 1 µM in the experiment listed under Cavia porcellus [17] turned out to be 68.7%; in the experiment listed under Mus musculus [18], 25.7%. Also, the IC50 ratio in experiment [19] was determined as 5.6; in the experiment listed under Cavia porcellus [27], 1.3; in experiment [24], 1; in experiment [25], 1; in experiment [28], 0.7.
In the case of `CC(C)C[C@H](NC(=O)[C@H](Cc1ccc(N(CCCl)CCCl)cc1)NC(=O)C(C)(C)NC(=O)C(C)(C)NC(=O)[C@H](Cc1ccc(O)cc1)N(Cc1ccccc1)Cc1ccccc1)C(=O)O` ({Tyr(Nα,Nα-Bn2)}-[Aib][Aib][Phe(4-N(CH2CH2Cl)2)]L-OH), the IC50 ratio in experiment [29] was 0.4 and 1; in [19], 1.2; in [30], 0.2 and 0.3; in [25], 1. The molecule also gave an Inhibition in the experiment filed under Cavia porcellus [17] of 12.5%. For the same molecule, the inhibition at 1 µM amounted to 9.4% in the experiment filed under Cavia porcellus [17] (Cavia porcellus, Ileum) and 22.5% in the experiment listed under Mus musculus [18].
